Screening results deposited in PubChem by several laboratories.
Compounds with a hit are over-represented: about 2.1% of the library has one in this group of screens.
zVAD death inh = L929 zVAD cell death inhibition. L929 zVAD necroptosis rescue, ATP luminescence, 24 h; with zVAD 60 µM. viability rescue, % at 10 µM. 220,000 compounds, 0.38% hits;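 active = activation, scaled between plate controls, above about 75%, limit read from the data; inactive = activation under that limit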
TNF necrop inh = blocks TNF-alpha induced death of Jurkat FADD-/- cells; Jurkat FADD-/- TNF necroptosis rescue, ATP luminescence, 24 h; 0 = TNF only, 100 = no-TNF cells; activation (protection from cell death), % at 10 µM; 220,000 compounds, 0.068% hits;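 active = activation, meaning protection from cell death, of at least 50% relative to plate controls; inactive = activation below 50%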;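 also: necroptosis triggered by 40 ng/mL TNF-alpha added together with compound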
Hck-Nef inh = human Hck-Nef kinase inhibition; 220,000 compounds, 0.68% hits; inhibition, % at 20 µM; Recombinant Hck-YEEI plus Nef, Z-Lyte FRET kinase assay; P08631;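 active = Hck-Nef kinase inhibition above about 50%, limit read from the data; inactive = inhibition below that limit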
Runt-CBFb FRET = Runt domain-CBFb interaction inhibition; Q01196+Q13951; Cerulean-Runt/Venus-CBFb FRET ratio 530/480, 1 h; inhibition, % at 20 µM; 220,000 compounds, 0.46% hits;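 active = inhibition over about 50% at 20 µM in the single-dose screen, limit read from the data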
Target sequence (Q01196 whole entry, looked up, the tested form may be a part): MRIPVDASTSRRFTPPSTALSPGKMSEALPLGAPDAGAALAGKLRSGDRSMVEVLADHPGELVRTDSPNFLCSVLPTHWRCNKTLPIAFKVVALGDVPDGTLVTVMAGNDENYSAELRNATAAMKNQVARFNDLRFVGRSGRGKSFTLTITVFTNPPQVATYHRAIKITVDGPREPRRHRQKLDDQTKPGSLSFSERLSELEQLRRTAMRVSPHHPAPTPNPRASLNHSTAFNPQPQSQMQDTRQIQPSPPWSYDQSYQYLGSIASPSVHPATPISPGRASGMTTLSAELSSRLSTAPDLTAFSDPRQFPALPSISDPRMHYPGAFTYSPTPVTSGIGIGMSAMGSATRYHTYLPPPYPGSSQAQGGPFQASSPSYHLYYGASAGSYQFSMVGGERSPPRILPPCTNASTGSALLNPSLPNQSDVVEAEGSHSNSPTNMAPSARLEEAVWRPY
Target sequence (Q13951 whole entry, looked up, the tested form may be a part): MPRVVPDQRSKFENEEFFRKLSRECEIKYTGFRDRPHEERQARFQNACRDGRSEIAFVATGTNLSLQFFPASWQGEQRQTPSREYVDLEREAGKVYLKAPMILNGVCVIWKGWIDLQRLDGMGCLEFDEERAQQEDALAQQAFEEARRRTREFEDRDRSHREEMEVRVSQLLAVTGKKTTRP
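test system = Cerulean-tagged RUNX1 Runt domain (FRET donor) fusion protein | reagent = Venus-CBFb binding partner, 100 nM | incubation = protein complex preformed 1 h, compound exposure 1 h, room temperature, dark | detection = FRET fluorescence | read-out basis = loss of energy transfer signal | controls = 5 µM unlabeled CBFb as full-inhibition high control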
RanGTP-Impb inh = disruptors of Ran-importin-beta complex formation – biochemical, FRET, CFP-Ran, YFP-importin-beta, homogeneous, primary screen; 300,000 compounds, 1.1% hits; AID 2216; cell-free CFP-Ran/YFP-importin-beta FRET ratio; inhibition, % (concentration not given with the values);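 active = more than half of the replicate wells show a fall in the fluorescence ratio signal beyond about 16%, limit read from the data, passing the limit was not always enough; inconclusive = exactly half of the replicate wells pass the set limit; inactive = fewer than half of replicates pass the limit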
Runt-SMMHC FRET = inhibitors of human RUNX1 Runt domain binding to CBFb-SMMHC; Q01196+Q13951; 220,000 compounds, 0.74% hits; Cerulean-Runt/Venus-CBFb-SMMHC FRET ratio 530/480, 1 h; inhibition, % at 20 µM; AID 1434;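 active = mean inhibition across duplicate retests at 20 µM reaching about 50%, limit read from the data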;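 also: inhibitors lower the FRET ratio by blocking Runt binding to CBFb-SMMHC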
Hits are given with their value; n = inactive; u = inconclusive; x = no result given.

SMILES	zVAD death inh	TNF necrop inh	Hck-Nef inh	Runt-CBFb FRET	RanGTP-Impb inh	Runt-SMMHC FRET
O=C1CN(CC(=O)Nc2cccc(Cl)c2Cl)c2ccccc2N1	n	n	n	n	n	n
O=C1/C(=C\c2ccco2)SC(=S)N1c1ccc(O)cc1	n	n	72	n	n	n
N#CC(C#N)=C1C=CC=CN1/C(=C\c1ccccc1)C(=O)c1cccs1	n	n	n	n	28	n
O=C(c1ccc(Cl)cc1)N1CCOc2ccccc21	x	x	x	x	n	x
COC(=O)c1ccc(CN2C(=O)NC3(CCC(C)CC3)C2=O)cc1 (stereo unspecified)	n	n	n	n	n	n
NC(=O)c1cc2ccc(O)cc2oc1=Nc1ccccc1	n	n	n	n	175.6	65.3
C/C(Cl)=C/CN1C(=O)C2C3C=CC(C3)C2C1=O (stereo unspecified)	n	68	n	n	n	n
COc1ccc(S(=O)(=O)N(CC(=O)NN=C2CCN(C)CC2)c2cc(Cl)ccc2OC)cc1OC	x	x	x	x	n	x
Cc1ccc(C)c(S(=O)(=O)c2c(N)n(/N=C/c3ccco3)c3nc4ccccc4nc23)c1	n	n	n	n	n	67
COC(=O)c1c(C(=O)OC)c(-c2ccccc2)n2c1CS(=O)(=O)C2	n	n	n	n	22	n
CCOc1cc(C2C3=C(CC(C)(C)CC3=O)N(C)C3=C2C(=O)CC(C)(C)C3)ccc1O	x	x	x	x	n	x
O=C(O)CCC(=O)N1CCN(c2nc(-c3ccccc3)c3cc(Br)ccc3n2)CC1	x	x	x	x	28	x
CC(C)N1CCc2c(sc(NC(=O)c3ccc(S(=O)(=O)N4CCOCC4)cc3)c2C(N)=O)C1	n	n	n	n	48.8	n
Cc1cccc(C)c1Nc1nnc(SC/C(O)=C(\C#N)c2nc3ccccc3[nH]2)s1	x	n	n	n	n	n
O=C(NCCCNC(=O)C(F)(F)C(F)F)C(F)(F)C(F)F	n	n	n	n	29	n
COc1ccc(CNC(=O)C/C(C)=N/NC(=O)Cc2ccc(OC)cc2)cc1	n	n	n	n	n	n
CN1CCc2c(C#N)c(N3CCCCC3)nc(NCc3ccccc3)c2C1	n	n	n	n	n	n
CCCCN(C)C1=CC2=CC(=C(C#N)C#N)CCC2CC1 (stereo unspecified)	n	n	n	n	92	58
O=C(CCN1CCC(c2ccc(Cl)s2)=N1)c1ccc(Cl)s1	n	n	n	n	16	n
CCOc1ccc(S(=O)(=O)N(CC(=O)N2CCC(C(N)=O)CC2)c2ccc(F)cc2)cc1	x	x	x	x	27	x
N=c1c(C(=O)NC2CCCC2)cc2c(=O)n3ccccc3nc2n1C1CCCC1	n	n	122	n	182	n
c1ccc(CSc2nnc(-c3ccccc3)c(-c3ccccc3)n2)cc1	x	x	x	x	n	x
COc1ccc2cc(C(N)=O)c(=Nc3ccccc3)oc2c1	n	n	n	x	n	n
CCCCn1c(NC(C)=O)c(C#N)c2nc3ccccc3nc21	n	n	n	n	30	79
O=C(C[n+]1ccc(/C=N/O)cc1)NC1CCCCC1	n	n	n	n	n	n
SMILES	zVAD death inh	TNF necrop inh	Hck-Nef inh	Runt-CBFb FRET	RanGTP-Impb inh	Runt-SMMHC FRET
COc1ccccc1CNc1nc(-c2cc(C)n(C)c2C)cs1	n	n	67	n	x	n
O=c1oc2ccc3ccccc3c2c2c1SC(C(F)(F)F)C2 (stereo unspecified)	n	n	n	n	n	54
O=C(CSc1nncn1-c1ccccc1)Nc1cccc(S(=O)(=O)N2CCCCC2)c1	n	n	n	n	n	n
C/C(=C\c1ccccc1)C(=O)NCc1ccco1	n	n	n	n	n	n
CCCCOC(=O)CSC1=C(C#N)C(c2ccccc2OCC)C(C#N)C(=O)N1 (stereo unspecified)	n	n	n	n	u	n
O=c1oc2ccccc2c2c1SC(C(F)(F)F)C2 (stereo unspecified)	n	n	n	n	n	n
CC(=O)Nc1ccc(Cl)cc1C1COC(=O)C1=N (stereo unspecified)	n	n	n	n	19.3	n
CC(C)C(C(=O)O)N1CCS(=O)(=O)CC1 (stereo unspecified)	n	n	n	n	n	n
N#Cc1c(N)n(CCCN2CCOCC2)c2nc3ccccc3nc12	n	n	n	84	x	62
OCC1(Cc2ccccc2)CCCN(Cc2c[nH]c3ccccc23)C1 (stereo unspecified)	n	n	n	n	n	n
COc1ccc(-n2cnc3cc(NS(=O)(=O)c4ccccc4)ccc32)cc1	n	53	n	n	n	n
O=C(c1ccc(Br)o1)N1CCN(Cc2ccccc2Cl)CC1	x	x	x	x	n	x
Cn1cccc1/C=N\NC(=O)Cc1ccc(Br)c2ccccc12	n	n	n	x	n	n
O=C(Cn1cnc(Cl)c1Cl)c1ccc(F)cc1	n	n	n	n	n	n
c1csc(-c2nnsc2-c2nc3ccccc3[nH]2)c1	n	n	n	n	n	n
N#C/C(=C\c1cn(CCOc2ccccc2)c2ccccc12)C(=O)NCc1ccco1	n	n	n	n	n	n
CC1(C)Nc2ccccc2C(=O)N1c1ccccc1	x	x	x	x	n	x
CC(C)OC(=O)C(C#N)c1nc2ccccc2nc1N1CCCC1 (stereo unspecified)	n	n	n	n	n	n
COc1ccc(Nc2nc(C)c3ccccc3n2)cc1	n	n	n	n	n	n
Cc1cccc(C)c1NC(=O)CN1C(=O)S/C(=C\c2cccn2-c2cccc(C(=O)O)c2)C1=O	n	n	n	n	n	n
O=C(Oc1ccc2ccc(=O)oc2c1)c1cccs1	n	n	56	n	n	n
Nc1ccccc1C#CC(=O)c1ccccc1	x	x	x	x	n	x
Cc1ccc(S(=O)(=O)NNc2ccccc2)cc1	n	n	n	n	n	68.0
COC(=O)c1n[nH]c2ccccc12	n	n	n	n	24.2	n
O=c1c(/C=C(\O)c2ccc(F)cc2)nc2ccccc2n1-c1ccccc1	n	n	n	n	77	n
SMILES	zVAD death inh	TNF necrop inh	Hck-Nef inh	Runt-CBFb FRET	RanGTP-Impb inh	Runt-SMMHC FRET
CCOc1cnn(-c2cc(Oc3ccc(C)cc3)ncn2)c(=O)c1Cl	n	n	n	n	n	n
CCn1c(SCC(=O)Nc2cc(C)on2)nc2sc3c(c2c1=O)CCCC3	n	n	53.0	n	u	n
CCCCCn1c(N)c(C#N)c2nc3ccccc3nc21	n	n	n	85	44	63
COc1cc(NC(=O)CSc2nc(C)c(C)c(C)n2)cc(OC)c1	n	n	n	n	n	n
O=C(O)c1ccc(N=c2oc3cc(O)ccc3cc2C(=O)NCc2ccccc2)cc1	n	n	n	n	168.8	88.4
CN(C(=O)c1ccno1)c1nnc(-c2cnccn2)s1	n	n	n	n	n	n
